Bioassay records: PubChem BioAssay, several laboratories
The entries come from a sample that favours hits as a whole.
NOD2 RIPK2 PPI – blocks binding of human NOD2 to RIPK2 | O43353 | CHO BLA complementation NOD2-RIPK2, CCF4 ratio | inhibition, % at 4.98 µM | 360,000 compounds, 0.38% hits; in the data active = inhibition above about 21%;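 also: 0% = vehicle only and 100% = reference blocker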
Target sequence (O43353 whole entry, looked up): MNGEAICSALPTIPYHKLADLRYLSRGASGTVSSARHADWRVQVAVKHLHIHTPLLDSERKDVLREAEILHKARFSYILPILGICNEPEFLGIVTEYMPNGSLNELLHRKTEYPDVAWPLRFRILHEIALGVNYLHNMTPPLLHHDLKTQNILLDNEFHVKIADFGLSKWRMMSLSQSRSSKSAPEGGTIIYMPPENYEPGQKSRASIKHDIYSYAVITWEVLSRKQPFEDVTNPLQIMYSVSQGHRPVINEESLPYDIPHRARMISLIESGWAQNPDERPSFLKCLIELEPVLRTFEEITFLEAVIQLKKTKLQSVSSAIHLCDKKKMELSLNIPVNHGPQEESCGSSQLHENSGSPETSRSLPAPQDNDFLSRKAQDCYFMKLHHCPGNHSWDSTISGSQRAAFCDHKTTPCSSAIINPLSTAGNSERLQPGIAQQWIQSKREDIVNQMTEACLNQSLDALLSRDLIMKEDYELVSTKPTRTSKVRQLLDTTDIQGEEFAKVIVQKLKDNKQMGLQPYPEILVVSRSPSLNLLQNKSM
UPR XBP1 act – adaptive UPR (XBP1) activation | CHO-XBP1 luciferase reporter, IRE1-XBP1 UPR activation, luminescence; percent of tunicamycin response, DMSO as zero | activation, % at 20 µM | 330,000 compounds, 0.33% hits;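 active = versus positive control, 20 µM dose yields 30% or more activation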;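 also: 100% = tunicamycin at 10 µg/mL and 0% = DMSO only wells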
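assay system = CHO-XBP1 luciferase reporter cells | amount = 1000 cells/well | buffer or medium = F12 plus 10% FBS | compound dosing = single point, 20 µM final compound, 1% DMSO | incubation = 16-18 h cell attachment at 37 °C, then 6 h compound exposure | detection = Steady-Glo luminescence read | controls = tunicamycin 10 µg/mL and vehicle-only wells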
CHOP inh – inhibitors of CHOP induction in ER stress response. CHO-K1 CHOP-promoter luciferase, tunicamycin-induced, 15-18 h. inhibition, % at 10 µM. 220,000 compounds, 3.8% hits. AID 2732;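 active = compounds that reduced the stress-induced luciferase reporter signal by more than about 70% of percent inhibition, limit read from the data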;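 also: 0% = tunicamycin plus vehicle and 100% = wells without tunicamycin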
TLR9-MyD88 inh – TLR9-MyD88 interaction inhibition. Q9NR96+Q99836. AID 504734. CHO BLA complementation TLR9-MyD88, CCF4 FRET ratio. 340,000 compounds, 0.21% hits. inhibition, % at 4.98 µM;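 active = inhibition above the mean over all tested compounds plus 3 SD, cut at about 21% in these data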;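 also: 0% = DMSO only wells and 100% = clavulanate BLA inhibitor control wells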
TLR4-MyD88 BLA – TLR4-MyD88 interaction inhibition in cells. 200,000 compounds, 0.18% hits. HeLa CL3-4 TLR4/MyD88 BLA complementation, FRET ratio. inhibition, % at 8.4 µM. O00206+Q99836; in the data active = inhibition above about 25%;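 also: 0% = vehicle and 100% = reference inhibitor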
CHOP UPR activ – apoptotic UPR (CHOP) activation. CHO-CHOP luciferase reporter, luminescence; percent of tunicamycin response over DMSO baseline. activation, % at 10 µM. 330,000 compounds, 0.34% hits. AID 449763;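 active = at 10 µM dose, activation of 40% or more, normalized to positive control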;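 also: 100% = tunicamycin at 10 µg/mL and 0% = DMSO alone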
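measured by = luciferase luminescence | assay system = CHO-CHOP cells, stable luciferase reporter of PERK-eIF2a-CHOP signalling | amount = 500 reporter cells seeded per well | timing = 6 h compound exposure at 37 °C after overnight seeding | controls = positive tunicamycin 10 µg/mL, negative DMSO alone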
CHOP inh conf – confirmation of CHOP induction inhibitors; CHO-CHOP promoter luciferase reporter, tunicamycin-induced, luminescence; shares compounds with CHOP inh; 2,100 compounds, 45% hits; inhibition, % at 10 µM;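 active = mean of three repeat readings of reporter signal inhibition above a set limit, cut at about 70% in these data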;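 also: 0% = tunicamycin plus vehicle and 100% = wells lacking tunicamycin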
Numbers without * were called inactive; / = no result shown.

SMILES | NOD2 RIPK2 PPI | UPR XBP1 act | CHOP inh | TLR9-MyD88 inh | TLR4-MyD88 BLA | CHOP UPR activ | CHOP inh conf
CN1OC[C@@H]2CN(C(=S)NCCc3ccccc3)[C@H](c3ccccc3Br)C[C@@H]21 | 15 | / | / | / | / | / | /
COc1cc(C=NNC(=O)Cn2nc(C)cc2C)ccc1OC(=O)C1CC1 | -5 | 2 | / | -23 | / | 0 | /
CN1OC[C@@H]2CN(C(=O)C(C)(C)C)[C@H](c3ccc(-c4cc5ccccc5o4)cc3)C[C@@H]21 | 10 | / | / | -4 | / | / | /
CCCCCc1c(C)nc(NCc2ccccc2)[nH]c1=O | 6 | 0 | 109* | 2 | 8 | -1 | 134*
COc1ccc(-c2c3c(nc4sc5c(=O)[nH]c(C)nc5c24)CCC3)cc1 | 1 | 12 | 113* | 1 | 4 | 3 | 24
C=CCOC(=O)C1=C(C)NC(C)=C(C(=O)OCC=C)C1/C=C/c1ccccc1 | -6 | -1 | 100* | -12 | -6 | 0 | 105*
CC(=O)/C=C/n1c(=S)oc2ccccc21 | / | / | 106* | / | 16 | / | 116*
Cc1cc(C)c(C#N)c(SCC(=O)N2CCN(Cc3ccccc3)CC2)n1 | -4 | -3 | -14 | -5 | -4 | -4 | /
O=C(Nc1cccc(O)c1)C(Cc1ccccc1)N1C(=O)c2cccc3cccc(c23)C1=O (configuration not stated) | -4 | 4 | 109* | 1 | -19 | -2 | 25
CCCCN(C(=O)COC(=O)c1sccc1C)c1c(N)n(CCC)c(=O)[nH]c1=O | -9 | / | / | -3 | / | / | /
O=C(CSc1nnc2c(n1)[nH]c1ccc(F)cc12)Nc1ccccc1F | -13 | -5 | / | -6 | / | -1 | /
COc1ccc(CCCNC(=O)C2(C)Cc3c(-c4cccc(C(N)=O)c4)ccnc3O2)cc1 (configuration not stated) | 9 | / | / | / | / | / | /
Cc1ncc(N=Nc2ccccc2Cl)c(-c2ccccc2)n1 | 5 | -2 | -16 | 7 | -11 | 1 | /
CC(C)(C)c1ccc(CN2N=Nc3ccccc3S2(=O)=O)cc1 | -11 | -5 | 108* | 0 | -1 | -5 | 124*
COc1ccc(C(=O)c2no[n+]([O-])c2C(=O)c2ccc(OC)cc2)cc1 | 10 | -9 | 56 | -3 | 2 | -4 | /
Cc1cc(C)c(NC(=O)CSc2nc3ccc(NC(=O)CSc4nnnn4-c4ccccc4)cc3s2)c(C)c1 | 14 | 5 | 98* | -5 | 7 | 2 | 38
CC(=O)c1ccc(NC(=O)c2sc3nc(C)c(C)c(C)c3c2N)cc1 | -4 | -5 | / | -5 | / | 1 | /
CCc1c(C(=O)OCc2ccccc2)[nH]c(C)c1C | 0 | 2 | -22 | -4 | / | 8 | /
CC1=C(C)/C(=N\OC(=O)/C=C/c2ccccc2)C=CC1=O | 2 | -9 | 104* | -6 | -2 | 2 | -143
CC1=NNC(=O)/C1=C\c1cn(-c2ccccc2)nc1-c1ccc(F)cc1 | 4 | / | 106* | 0 | 3 | / | 119*
COCCNC(=O)C1(C)CCCN(C(=O)c2cccc(C#N)c2)C1 (configuration not stated) | -10 | / | / | / | / | / | /
COc1ccc(NC(=O)C(C2CC2)n2c(=O)c(-c3ccco3)nc3ccccc32)cc1 (configuration not stated) | -9 | / | / | / | / | / | /
Nc1nc(NCc2ccco2)nc(Nc2ccccc2)c1[N+](=O)[O-] | -10 | 2 | 20 | 3 | / | -2 | /
O=C(ONc1ccc(N=NC(=O)c2ccccc2O)cc1)c1ccccc1 | 3 | -4 | 107* | 3 | -5 | -2 | 132*
Nc1nc(-c2ccccc2)c(N=Nc2ccccc2Cl)s1 | 7 | 0 | 97* | 13 | -9 | -2 | 80*
CCOc1cccc2cc(-c3nnc(NCc4ccco4)s3)c(=O)oc12 | 2 | 3 | 97* | 15 | 21 | 6 | 20
